Laboratory results from ChEMBL document CHEMBL1138014, “1-(2-Aminoethyl)-3-(arylsulfonyl)-1H-indoles as novel 5-HT6 receptor ligands” (Bioorg Med Chem Lett, 2004).

Columns and labels:
Format in all cases: cell-based
[1] = molecular target: T1, 5-hydroxytryptamine receptor 6 (Homo sapiens, UniProt P50406); experiment: Inhibitory potency against human 5-hydroxytryptamine 6 receptor transfected in HeLa cells in cAMP assay
Outline: (§1)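 Human 5-HT6 receptor stably transfected into HeLa cells. Cells were washed with Krebs buffer, then preincubated for 5 min at 37°C in Krebs with 500 µM IBMX. They were then exposed to test compound (0.1–10,000 nM) for 10 min at 37°C. The reaction was stopped with 0.5 M perchloric acid, and intracellular cAMP was measured by scintillation proximity radioimmunoassay.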

[2] = molecular target: T1, 5-hydroxytryptamine receptor 6; experiment: Inhibitory concentration against human 5-hydroxytryptamine 6 receptor transfected in HeLa cells in cAMP assay; outline: as §1
[3] = molecular target: T1, 5-hydroxytryptamine receptor 6; experiment: Binding affinity against human 5-hydroxytryptamine 6 receptor transfected in HeLa cells
[4] = molecular target: T1, 5-hydroxytryptamine receptor 6; experiment: Percent inhibitory activity against human 5-hydroxytryptamine 6 receptor transfected in HeLa cells at 1 uM

T1 sequence (P50406 whole entry): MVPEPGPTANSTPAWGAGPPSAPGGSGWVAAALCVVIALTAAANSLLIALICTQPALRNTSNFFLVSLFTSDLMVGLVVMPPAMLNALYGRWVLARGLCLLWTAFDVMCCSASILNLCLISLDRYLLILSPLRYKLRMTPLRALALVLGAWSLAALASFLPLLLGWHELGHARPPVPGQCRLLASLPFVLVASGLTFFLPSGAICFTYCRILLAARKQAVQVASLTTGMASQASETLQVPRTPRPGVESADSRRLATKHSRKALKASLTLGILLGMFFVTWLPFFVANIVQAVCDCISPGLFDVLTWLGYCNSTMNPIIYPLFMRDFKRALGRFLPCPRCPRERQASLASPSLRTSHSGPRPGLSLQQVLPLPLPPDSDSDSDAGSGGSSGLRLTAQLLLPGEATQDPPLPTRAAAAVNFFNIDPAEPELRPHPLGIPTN

Compound	Imax [1] [%]	IC50 [2] [nM]	Ki [3] [nM]	inhibition [4] [%]
CN(C)CCn1cc(S(=O)(=O)c2ccccc2OC(F)(F)F)c2ccccc21	100	792	–	–
NCCc1cn(S(=O)(=O)c2ccccc2)c2ccccc12	–	–	10.3	–
CNCCn1cc(S(=O)(=O)c2cccc3ccccc23)c2ccccc21	97	359	5.7	–
CN(C)CCn1cc(S(=O)(=O)c2cccc3ccccc23)c2ccccc21	97	47	3.7	–
COc1ccc2c(c1)c(S(=O)(=O)c1ccccc1)cn2CCN1CCCCC1	–	–	–	55
COc1ccc2c(c1)c(S(=O)(=O)c1ccccc1)cn2CCN	–	–	–	86
CNCCc1cn(S(=O)(=O)c2ccccc2)c2ccccc12	–	–	5	–
CN(C)CCn1cc(S(=O)(=O)c2ccccc2)c2ccc(C#N)cc21	–	–	–	42
COc1cccc2c(S(=O)(=O)c3ccccc3)cn(CCN(C)C)c12	80.5	23	–	–
COc1ccc2c(S(=O)(=O)c3ccccc3)cn(CCN)c2c1	–	–	–	78
NCCn1cc(S(=O)(=O)c2ccccc2)c2cc(F)ccc21	–	–	27	–
CNCCn1cc(S(=O)(=O)c2ccccc2)c2ccccc21	–	–	15.5	–
